# Assay results from ChEMBL document CHEMBL4138178, “Green, unexpected synthesis of bis-coumarin derivatives as potent anti-bacterial and anti-inflammatory agents” (2018).
# Key:
# Assay type in all cases: functional
# Staphylococcus aureus = test: Antibacterial activity against Staphylococcus aureus MTCC 12598 after 24 hrs by broth microdilution method; conditions: MTCC 12598, 24 h
# Procedure, shortened: (§1)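 Broth tube dilution in BHI broth, run in triplicate. Strains sub-cultured at 35 °C for 48 h. Inoculum grown in BHI at 35 °C for 2–6 h and adjusted to 0.5 McFarland. Ten-tube serial dilution of compound, 200 µL diluted culture added to each tube. Media plus culture tube as control. Incubated 24 h at 37 °C; MIC read by turbidity.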
# Enterococcus faecalis = test: Antibacterial activity against Enterococcus faecalis MTCC 35550 after 24 hrs by broth microdilution method; conditions: MTCC 35550, 24 h; procedure, shortened: as §1
# Bacillus cereus = test: Antibacterial activity against Bacillus cereus after 24 hrs by broth microdilution method
# Escherichia coli = test: Antibacterial activity against Escherichia coli MTCC 443 after 24 hrs by broth microdilution method; conditions: MTCC 443, 24 h; procedure, shortened: as §1
# Pseudomonas aeruginosa = test: Antibacterial activity against Pseudomonas aeruginosa MTCC 25668 after 24 hrs by broth microdilution method; conditions: MTCC 25668, 24 h; procedure, shortened: as §1
# Prevotella intermedia = test: Antibacterial activity against Prevotella intermedia after 24 hrs by broth microdilution method
# Erythrocyte = test: Anti-inflammatory activity in human RBC membranes assessed as inhibition of heat-induced hemolysis at 100 ug/mL incubated for 20 mins at 54 degC by UV-VIS spectrometer analysis relative to control
# Procedure, shortened: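 Washed human RBCs as 40% (v/v) stock in isotonic 10 mM sodium phosphate buffer pH 7.4 with 0.9% NaCl. Compound 0.1 mg/mL in isotonic buffer with 30 µL erythrocyte suspension, duplicate sets. One pair heated at 54 °C for 20 min, other held at 0-5 °C. Spun 3 min at 1300 rpm, supernatant absorbance at 540 nm. % inhibition = 100 × [1 − (OD2−OD1)/(OD3−OD1)]; vehicle control.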
SMILES,MIC (Staphylococcus aureus),MIC (Enterococcus faecalis),MIC (Bacillus cereus),MIC (Escherichia coli),MIC (Pseudomonas aeruginosa),MIC (Prevotella intermedia),inhibition at 100 µg/mL (Erythrocyte)
CCOC(=O)C1=C(N)Oc2c(c(=O)oc3ccccc23)C1c1cc(=O)oc2cc(C)ccc12 (centres undefined),12.5 µg/mL,6.25 µg/mL,25 µg/mL,6.25 µg/mL,6.25 µg/mL,6.25 µg/mL,69.4%
CCOC(=O)C1=C(N)Oc2c(c(=O)oc3ccccc23)C1c1cc(=O)oc2ccc(Cl)cc12 (centres undefined),12.5 µg/mL,1.56 µg/mL,25 µg/mL,6.25 µg/mL,1.56 µg/mL,1.56 µg/mL,62.2%
COc1ccc2oc(=O)cc(C(CC(=O)O)c3c(O)c4ccccc4oc3=O)c2c1 (centres undefined),3.25 µg/mL,1.56 µg/mL,6.25 µg/mL,1.56 µg/mL,1.56 µg/mL,6.25 µg/mL,23.3%
N#CC1=C(N)Oc2c(c(=O)oc3ccccc23)C1c1cc(=O)oc2ccc(Cl)cc12 (centres undefined),25 µg/mL,3.25 µg/mL,25 µg/mL,6.25 µg/mL,6.25 µg/mL,6.25 µg/mL,43.3%
COc1ccc2oc(=O)cc(C3C(C#N)=C(N)Oc4c3c(=O)oc3ccccc43)c2c1 (centres undefined),12.5 µg/mL,3.25 µg/mL,6.25 µg/mL,1.56 µg/mL,1.56 µg/mL,6.25 µg/mL,15.3%
COc1ccc2oc(=O)cc(C3CC(=O)Oc4c3c(=O)oc3ccccc43)c2c1 (centres undefined),6.25 µg/mL,6.25 µg/mL,6.25 µg/mL,3.25 µg/mL,6.25 µg/mL,25 µg/mL,50.5%
O=C(O)CC(c1c(O)c2ccccc2oc1=O)c1cc(=O)oc2ccc(Cl)cc12 (centres undefined),3.25 µg/mL,1.56 µg/mL,25 µg/mL,1.56 µg/mL,25 µg/mL,3.25 µg/mL,61.2%
O=C(O)c1cn(C2CC2)c2cc(N3CCNCC3)c(F)cc2c1=O [CIPROFLOXACIN],–,6.25 µg/mL,6.25 µg/mL,–,–,6.25 µg/mL,–
Cc1ccc2c(C3CC(=O)Oc4c3c(=O)oc3ccccc43)cc(=O)oc2c1 (centres undefined),6.25 µg/mL,3.25 µg/mL,6.25 µg/mL,1.56 µg/mL,25 µg/mL,3.25 µg/mL,36.8%
Cc1ccc2c(C(CC(=O)O)c3c(O)c4ccccc4oc3=O)cc(=O)oc2c1 (centres undefined),3.25 µg/mL,3.25 µg/mL,6.25 µg/mL,3.25 µg/mL,6.25 µg/mL,25 µg/mL,76.4%
CC(=O)Oc1ccccc1C(=O)O [ASPIRIN],–,–,–,–,–,–,36.2%
CCOC(=O)C1=C(N)Oc2c(c(=O)oc3ccccc23)C1c1cc(=O)oc2ccc(C)cc12 (centres undefined),3.25 µg/mL,6.25 µg/mL,6.25 µg/mL,1.56 µg/mL,6.25 µg/mL,6.25 µg/mL,42.3%
Cc1ccc2oc(=O)cc(C(CC(=O)O)c3c(O)c4ccccc4oc3=O)c2c1 (centres undefined),1.56 µg/mL,1.56 µg/mL,25 µg/mL,3.25 µg/mL,25 µg/mL,6.25 µg/mL,14.1%
O=C(O)CC(c1c(O)c2ccccc2oc1=O)c1cc(=O)oc2c1ccc1ccccc12 (centres undefined),6.25 µg/mL,1.56 µg/mL,6.25 µg/mL,3.25 µg/mL,6.25 µg/mL,25 µg/mL,59.1%
O=C1CC(c2cc(=O)oc3c2ccc2ccccc23)c2c(c3ccccc3oc2=O)O1 (centres undefined),25 µg/mL,6.25 µg/mL,25 µg/mL,6.25 µg/mL,1.56 µg/mL,25 µg/mL,37.6%
Cc1ccc2c(C3C(C#N)=C(N)Oc4c3c(=O)oc3ccccc43)cc(=O)oc2c1 (centres undefined),1.56 µg/mL,6.25 µg/mL,1.56 µg/mL,1.56 µg/mL,1.56 µg/mL,6.25 µg/mL,69.1%
CCOC(=O)C1=C(N)Oc2c(c(=O)oc3ccccc23)C1c1cc(=O)oc2c1ccc1ccccc12 (centres undefined),6.25 µg/mL,6.25 µg/mL,6.25 µg/mL,1.56 µg/mL,1.56 µg/mL,6.25 µg/mL,61.2%
O=C1CC(c2cc(=O)oc3ccc(Cl)cc23)c2c(c3ccccc3oc2=O)O1 (centres undefined),6.25 µg/mL,3.25 µg/mL,25 µg/mL,6.25 µg/mL,25 µg/mL,6.25 µg/mL,70.7%
Cc1ccc2oc(=O)cc(C3C(C#N)=C(N)Oc4c3c(=O)oc3ccccc43)c2c1 (centres undefined),6.25 µg/mL,1.56 µg/mL,6.25 µg/mL,6.25 µg/mL,25 µg/mL,6.25 µg/mL,11.2%
N#CC1=C(N)Oc2c(c(=O)oc3ccccc23)C1c1cc(=O)oc2c1ccc1ccccc12 (centres undefined),3.25 µg/mL,1.56 µg/mL,1.56 µg/mL,6.25 µg/mL,25 µg/mL,1.56 µg/mL,54.4%
CCOC(=O)C1=C(N)Oc2c(c(=O)oc3ccccc23)C1c1cc(=O)oc2ccc(OC)cc12 (centres undefined),6.25 µg/mL,6.25 µg/mL,6.25 µg/mL,6.25 µg/mL,25 µg/mL,1.56 µg/mL,52.1%
Cc1ccc2oc(=O)cc(C3CC(=O)Oc4c3c(=O)oc3ccccc43)c2c1 (centres undefined),12.5 µg/mL,6.25 µg/mL,50 µg/mL,1.56 µg/mL,25 µg/mL,3.25 µg/mL,31.4%
